According to ChEMBL document CHEMBL5724801, “EUbOPEN Chemogenomics Library - Multiplex” (2024):
Several values for one entry are separate records, joined by “and”; a condition that tells them apart may be missing. Identical values can stand only once.

System: U2OS
Experiment: Multiplex assay against U2OS
Assay type: toxicity, cell-based
Details: human
Procedure, shortened: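 Hoechst33342, BioTracker Green Microtubule Cytoskeleton Dye, MitoTracker Red and Annexin V Alexa Fluor 680 were added to live cells at seeding, and imaging on a CQ1 microscope at 37°C and 5% CO2 followed compound addition. Gating by CellPathfinder machine learning separated cells into Hoechst high-intensity objects or normal cells, then normal cells into healthy, pyknosed or fragmented nuclei, then pyknosed cells into mitotic or apoptotic. Per cents of healthy-nucleus cells are reported for the tubulin, mitochondrial-mass and membrane-permeability phenotypes.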

[1] = 12 h, 1 µM, compound concentration 1 uM
[2] = 12 h, 10 µM, compound concentration 10 uM
[3] = 24 h, 1 µM, compound concentration 1 uM
[4] = 24 h, 10 µM, compound concentration 10 uM
[5] = 48 h, 1 µM, compound concentration 1 uM
[6] = 48 h, 10 µM, compound concentration 10 uM

CN(C)c1ccnc2sc3c(=O)n(N4CCCCCC4)cnc3c12
Population Apoptotic (%) [1]: 81% and 87%
Population Fragmented Nuclei (%) [1]: 19% and 16%
Population Healthy Nuclei (%) [1]: 72% and 77%
Population Hoechst High Intensity Objects (%) [1]: 1%
Population Membrane Permeable-Phenotype (%) [1]: 4% and 6%
Population Mitochondria Different-Phenotype (%) [1]: 2%
Population Mitotic Cells (%) [1]: 18% and 12%
Population Normal (%) [1]: 98%
Population Pyknosed Nuclei (%) [1]: 7% and 6%
Population Tubulin-Different-Phenotype (%) [1]: 2%
Total Cell Count [1]: 284 and 132
Population Apoptotic (%) [2]: 41% and 88%
Population Fragmented Nuclei (%) [2]: 30% and 18%
Population Healthy Nuclei (%) [2]: 56% and 71%
Population Hoechst High Intensity Objects (%) [2]: 4% and 5%
Population Membrane Permeable-Phenotype (%) [2]: 30% and 23%
Population Mitochondria Different-Phenotype (%) [2]: 14% and 27%
Population Normal (%) [2]: 95% and 94%
Population Pyknosed Nuclei (%) [2]: 12% and 9%
Population Tubulin-Different-Phenotype (%) [2]: 20% and 22%
Total Cell Count [2]: 249 and 101
Population Apoptotic (%) [3]: 87% and 72%
Population Fragmented Nuclei (%) [3]: 16% and 15%
Population Healthy Nuclei (%) [3]: 72% and 76%
Population Hoechst High Intensity Objects (%) [3]: 2%
Population Membrane Permeable-Phenotype (%) [3]: 3% and 6%
Population Mitochondria Different-Phenotype (%) [3]: 3%
Population Mitotic Cells (%) [3]: 12% and 27%
Population Normal (%) [3]: 97%
Population Pyknosed Nuclei (%) [3]: 10% and 7%
Population Tubulin-Different-Phenotype (%) [3]: 1% and 4%
Total Cell Count [3]: 326 and 150
Population Apoptotic (%) [4]: 68% and 100%
Population Fragmented Nuclei (%) [4]: 28% and 11%
Population Healthy Nuclei (%) [4]: 56% and 75%
Population Hoechst High Intensity Objects (%) [4]: 4% and 3%
Population Membrane Permeable-Phenotype (%) [4]: 22% and 23%
Population Mitochondria Different-Phenotype (%) [4]: 15% and 25%
Population Normal (%) [4]: 95% and 96%
Population Pyknosed Nuclei (%) [4]: 15% and 13%
Population Tubulin-Different-Phenotype (%) [4]: 14% and 24%
Total Cell Count [4]: 260 and 108
Population Apoptotic (%) [5]: 90% and 92%
Population Fragmented Nuclei (%) [5]: 17% and 15%
Population Healthy Nuclei (%) [5]: 74% and 72%
Population Hoechst High Intensity Objects (%) [5]: 2%
Population Membrane Permeable-Phenotype (%) [5]: 4% and 5%
Population Mitochondria Different-Phenotype (%) [5]: 1% and 5%
Population Mitotic Cells (%) [5]: 9% and 7%
Population Normal (%) [5]: 97%
Population Pyknosed Nuclei (%) [5]: 8% and 11%
Population Tubulin-Different-Phenotype (%) [5]: 2%
Total Cell Count [5]: 486 and 239
Population Apoptotic (%) [6]: 68% and 72%
Population Fragmented Nuclei (%) [6]: 28% and 15%
Population Healthy Nuclei (%) [6]: 57% and 61%
Population Hoechst High Intensity Objects (%) [6]: 4% and 9%
Population Membrane Permeable-Phenotype (%) [6]: 15% and 21%
Population Mitochondria Different-Phenotype (%) [6]: 11% and 19%
Population Mitotic Cells (%) [6]: 31% and 27%
Population Normal (%) [6]: 95% and 90%
Population Pyknosed Nuclei (%) [6]: 14% and 22%
Total Cell Count [6]: 325 and 140

COc1ccccc1N1CCN(C[C@@H](C(=O)NC(C)(C)C)c2ccccc2)CC1.Cl.Cl
Population Apoptotic (%) [1]: 73% and 66%
Population Fragmented Nuclei (%) [1]: 29% and 14%
Population Healthy Nuclei (%) [1]: 65% and 80%
Population Hoechst High Intensity Objects (%) [1]: 2% and 1%
Population Membrane Permeable-Phenotype (%) [1]: 5% and 7%
Population Mitochondria Different-Phenotype (%) [1]: 3% and 2%
Population Mitotic Cells (%) [1]: 26% and 33%
Population Normal (%) [1]: 97% and 98%
Population Pyknosed Nuclei (%) [1]: 5%
Population Tubulin-Different-Phenotype (%) [1]: 1% and 3%
Total Cell Count [1]: 281 and 114
Population Apoptotic (%) [2]: 46% and 50%
Population Fragmented Nuclei (%) [2]: 35% and 17%
Population Healthy Nuclei (%) [2]: 49% and 66%
Population Hoechst High Intensity Objects (%) [2]: 3% and 0%
Population Membrane Permeable-Phenotype (%) [2]: 41% and 49%
Population Mitochondria Different-Phenotype (%) [2]: 41% and 56%
Population Mitotic Cells (%) [2]: 53% and 50%
Population Normal (%) [2]: 96% and 99%
Population Pyknosed Nuclei (%) [2]: 14% and 15%
Population Tubulin-Different-Phenotype (%) [2]: 41% and 64%
Total Cell Count [2]: 226 and 102
Population Apoptotic (%) [3]: 68% and 80%
Population Fragmented Nuclei (%) [3]: 29% and 16%
Population Healthy Nuclei (%) [3]: 62% and 75%
Population Hoechst High Intensity Objects (%) [3]: 3%
Population Membrane Permeable-Phenotype (%) [3]: 7% and 5%
Population Mitochondria Different-Phenotype (%) [3]: 1% and 6%
Population Mitotic Cells (%) [3]: 32% and 20%
Population Normal (%) [3]: 96%
Population Pyknosed Nuclei (%) [3]: 8%
Population Tubulin-Different-Phenotype (%) [3]: 3% and 2%
Total Cell Count [3]: 320 and 129
Population Apoptotic (%) [4]: 61% and 70%
Population Fragmented Nuclei (%) [4]: 38% and 20%
Population Healthy Nuclei (%) [4]: 42% and 63%
Population Hoechst High Intensity Objects (%) [4]: 5%
Population Membrane Permeable-Phenotype (%) [4]: 20% and 39%
Population Mitochondria Different-Phenotype (%) [4]: 33% and 61%
Population Mitotic Cells (%) [4]: 38% and 29%
Population Normal (%) [4]: 94%
Population Pyknosed Nuclei (%) [4]: 18% and 15%
Population Tubulin-Different-Phenotype (%) [4]: 25% and 52%
Total Cell Count [4]: 235 and 113
Population Apoptotic (%) [5]: 78% and 83%
Population Fragmented Nuclei (%) [5]: 21% and 16%
Population Healthy Nuclei (%) [5]: 66% and 72%
Population Hoechst High Intensity Objects (%) [5]: 2% and 4%
Population Membrane Permeable-Phenotype (%) [5]: 5% and 7%
Population Mitochondria Different-Phenotype (%) [5]: 1% and 2%
Population Mitotic Cells (%) [5]: 22% and 16%
Population Normal (%) [5]: 97% and 95%
Population Pyknosed Nuclei (%) [5]: 11%
Population Tubulin-Different-Phenotype (%) [5]: 1% and 4%
Total Cell Count [5]: 452 and 162
Population Apoptotic (%) [6]: 58% and 96%
Population Fragmented Nuclei (%) [6]: 33% and 18%
Population Healthy Nuclei (%) [6]: 44% and 58%
Population Hoechst High Intensity Objects (%) [6]: 4% and 8%
Population Membrane Permeable-Phenotype (%) [6]: 28% and 43%
Population Mitochondria Different-Phenotype (%) [6]: 30% and 29%
Population Normal (%) [6]: 95% and 91%
Population Pyknosed Nuclei (%) [6]: 21% and 22%
Population Tubulin-Different-Phenotype (%) [6]: 21% and 35%
Total Cell Count [6]: 271 and 121
